Data set [1] in a line: Immunosuppressive activity on mouse allogenic MLR in vitro. Type of data set: functional. In outline:
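Responders were BALB/c spleen cells (5 × 10⁵, H-2^d). Stimulators were an equal number of C57BL/6 spleen cells (H-2^b) treated with mitomycin C for 30 min at 37 °C. Co-culture in RPMI 1640 with 5 × 10⁻⁵ M 2-mercaptoethanol, 10% FCS and varied compound, 4 days at 37 °C, 5% CO₂. Proliferation read by MTT. IC50 is the mean of triplicates.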

Data set [2] has as its system Rattus norvegicus. In words: Mean survival time of rats after skin allograft (intraperitoneal administration) at 3 mg/kg. Format: functional. The procedure, abridged:
(§1)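 LEW rat (male, 4 wk) dorsal skin grafted onto lateral thorax of F344 rats (male, 4 wk). Compounds in 20% (hydroxypropyl)-β-cyclodextrin given ip daily for 10 days from transplant day. Grafts inspected daily until rejection (>90% necrosis of graft epithelium); mean survival time in days ± SD, n = 4–5, Mann-Whitney U test. "Toxic" means animals died.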

The test system of data set [3] is Rattus norvegicus. Briefly: Mean survival time of rats after skin allograft (intraperitoneal administration) at 10 mg/kg. Type of data set: functional. The procedure, abridged:
as §1

Data set [4] relates to Rattus norvegicus. Briefly: Mean survival time of rats after skin allograft (intraperitoneal administration) at 1 mg/kg. Format: functional. The procedure, abridged: as §1
Data set [5] has as its system Rattus norvegicus. Briefly: Mean survival time of rats after skin allograft (intraperitoneal administration) at 20 mg/kg. Format: functional. In outline: as §1
The subject of data set [6] is Rattus norvegicus. In words: Mean survival time of rats after skin allograft (intraperitoneal administration) at 30 mg/kg; toxic - animals died. Type of data set: ADME, organism-based. Further details: dose 30 mg/kg, route intraperitoneal. The following applies: in vivo, ip. In outline:
as §1

In data set [7] the test system is Rattus norvegicus. Briefly: Mean survival time of rats after skin allograft (intraperitoneal administration) at 1 mg/kg; toxic - animals died. Format: ADME, organism-based. Also on record: dose 1 mg/kg, route intraperitoneal. As to conditions: in vivo, ip. In outline:
as §1

For data set [8], the system named is Rattus norvegicus. Briefly: Mean survival time of rats after skin allograft (intraperitoneal administration) at 0.1 mg/kg. Format: functional. The procedure, abridged: as §1
Data set [9] deals with Rattus norvegicus. In words: Mean survival time of rats after skin allograft (intraperitoneal administration) at 0.3 mg/kg. Type of data set: functional. In outline:
as §1

For the next data set, the species on record is Mus musculus. In words: Effect of compound on IL-2 production from alloantigen-stimulated mouse spleen cells. Format: functional, cell-based. The procedure, abridged:
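BALB/c spleen cells at 5×10^6 cells/mL co-cultured with an equal number of mitomycin C-pretreated C57BL/6 spleen cells, with or without test compound, in RPMI 1640 with 5×10^-5 M 2-mercaptoethanol and 10% FCS; 48 h at 37 °C. Supernatant IL-2 activity measured by IL-2-dependent CTLL-2 proliferation, given in units/mL.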

Data set [10] deals with Rattus norvegicus. Briefly: Mean survival time of rats after skin allograft (intraperitoneal administration) at 10 mg/kg; toxic - animals died. Type of data set: ADME, organism-based. Further details: dose 10 mg/kg, route intraperitoneal. As to conditions: in vivo, ip. In outline: as §1
Data set [11] relates to Rattus norvegicus. In words: Mean survival time of rats after skin allograft (oral administration) at 0.1 mg/kg. Format: functional. In outline: (§2)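 LEW rat (male, 4 wk) dorsal skin grafted onto lateral thorax of F344 rats (male, 4 wk). Compounds in 5% (hydroxypropyl)methylcellulose given orally, daily for 10 days from transplant day. Grafts inspected daily until rejection (>90% necrosis of graft epithelium); mean survival time in days ± SD. "Toxic" means animals died.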

The test system of data set [12] is Rattus norvegicus. Briefly: Mean survival time of rats after skin allograft (oral administration) at 0.3 mg/kg. Type of data set: functional. In outline:
as §2

The subject of data set [13] is Rattus norvegicus. In words: Mean survival time of rats after skin allograft (oral administration) at 100 mg/kg; toxic - animals died. Type of data set: ADME, organism-based. Also on record: dose 100 mg/kg, route oral. As to conditions: in vivo. The procedure, abridged:
as §2

In data set [14] the test system is Rattus norvegicus. Briefly: Mean survival time of rats after skin allograft (oral administration) at 1 mg/kg. Format: functional. The procedure, abridged:
as §2

Data set [15] deals with Rattus norvegicus. Briefly: Mean survival time of rats after skin allograft (oral administration) at 30 mg/kg. Type of data set: functional. In outline:
as §2

Data set [16] relates to Rattus norvegicus. In words: Mean survival time of rats after skin allograft (oral administration) at 3 mg/kg. Format: functional. The procedure, abridged: as §2
Data set [17] has as its system Rattus norvegicus. Briefly: Mean survival time of rats after skin allograft (oral administration) at 10 mg/kg. Format: functional. The procedure, abridged:
as §2

Data set [18] deals with Rattus norvegicus. Briefly: Mean survival time of rats after skin allograft (intraperitoneal administration) at 100 mg/kg; toxic - animals died. Type of data set: ADME, organism-based. Further details: dose 100 mg/kg, route intraperitoneal. As to conditions: in vivo, ip. In outline: as §1
In data set [19] the test system is Rattus norvegicus. Briefly: Mean survival time of rats after skin allograft (intraperitoneal administration) at 30 mg/kg. Type of data set: functional. The procedure, abridged: as §1
The test system of data set [20] is Rattus norvegicus. Briefly: Mean survival time of rats after skin allograft (oral administration) at 30 mg/kg; toxic - animals died. As to conditions: in vivo. Format: ADME, organism-based. Further details: dose 30 mg/kg, route oral. In outline: as §2
The test system of data set [21] is Rattus norvegicus. In words: Mean survival time of rats after skin allograft (intraperitoneal administration) at 20 mg/kg; toxic - animals died. Type of data set: ADME, organism-based. Further details: dose 20 mg/kg, route intraperitoneal. The following applies: in vivo, ip. The procedure, abridged: as §1

Our source for the IC50 and MST values is ChEMBL document CHEMBL1129383, “Potent immunosuppressants, 2-alkyl-2-aminopropane-1,3-diols” (J Med Chem, 1996).

What is called IC50 is the concentration at which inhibition is half-maximal. High values mean weaker potency in that assay, low ones greater potency in that assay.

Where only a bound is given, the exact number is not on record here.

`CCCCCCCCCCCCC(N)(CO)CO` returned an IC50 in [1] of 0.27 µM.

The molecule `CCCCCCC(O)CCCCCC/C=C/C[C@@H](O)[C@H](O)C(N)(CO)CO` (stereo partly specified) returned an IC50 in [1] of 0.0047 µM. Also, the MST was 9.2 days in the data set on Rattus norvegicus [2]; 11.8 days in the data set with Rattus norvegicus [3]; 8.2 days in the data set on Rattus norvegicus [4]; 13.4 days with Rattus norvegicus [5]; “Toxic” with Rattus norvegicus [6].

For the molecule `CCCCCCCCCCCCCC(N)(CO)CO`, the IC50 in data set [1] was 0.012 µM.

Consider `CCCCCCCCCCCCC/C=C/C[C@@H](O)[C@H](O)[C@@](N)(CO)C(=O)O`, for which it took 0.0012 µM to reach half-maximal inhibition in data set [1] (IC50). Also, the MST result in the data set with Rattus norvegicus [7] is “Toxic”; in the data set with Rattus norvegicus [8] it was 9 days; with Rattus norvegicus [9] it was 10.6 days.

Turning to `CCCCCCCCCCCCCCCCCCCCC(N)(CO)CO`, in data set [1], it took 0.19 µM to reach half-maximal inhibition (IC50).

Consider `CCCCCCCCCCCCCCC(N)(CO)CO`, for which the half-maximal inhibitory concentration (IC50) in data set [1] is 0.0059 µM; in the data set filed under Mus musculus it was over 1 µM. Moreover, the MST was 44.4 days in the data set on Rattus norvegicus [2]; “Toxic” with Rattus norvegicus [10]; 10.3 days in the data set with Rattus norvegicus [11]; 13.6 days in the data set on Rattus norvegicus [12]; “Toxic” in the data set with Rattus norvegicus [13]; 24.4 days with Rattus norvegicus [14]. Also, the MST was 52.2 days with Rattus norvegicus [15]; 36.4 days with Rattus norvegicus [16]; 11.2 days with Rattus norvegicus [8]; 23.1 days in the data set on Rattus norvegicus [9]; 39 days with Rattus norvegicus [4]; 46.4 days in the data set with Rattus norvegicus [17].

In turn, `CCCCCCCCCCCCCCCCCCCCCCC(N)(CO)CO` yielded an IC50 in data set [1] of 1.6 µM. That is a single-digit micromolar value.

In data set [1], `CCCCCCCCC(N)(CO)CO` gave an IC50 of 3.7 µM.

Molecule `CCCCCCC(O)CCCCCCCCC[C@@H](O)[C@H](O)C(N)(CO)CO` (stereo partly specified) gave an IC50 in data set [1] of 1.63 µM. The MST in the data set on Rattus norvegicus [2] was 11 days; with Rattus norvegicus [18], “Toxic”; with Rattus norvegicus [3] it was 12.2 days; in the data set on Rattus norvegicus [4] it was 9.2 days; in the data set with Rattus norvegicus [19] it was 12.5 days.

For `CCCCCCCCCCC(N)(CO)CO`, the IC50 in data set [1] was 0.44 µM.

The molecule `CCCCCCCCCCCCC/C=C/C[C@H]1OC(=O)[C@](N)(CO)[C@@H]1O` displayed an IC50 in [1] of 0.0036 µM.

Turning to `CCCCCCCCCCCCCCCC(N)(CO)CO`, the IC50 in data set [1] is 0.0029 µM. Moreover, the MST entry in the data set on Rattus norvegicus [10] is “Toxic”; in the data set on Rattus norvegicus [11], 18.8 days; with Rattus norvegicus [12], 28.5 days; in the data set with Rattus norvegicus [14], 35.5 days; with Rattus norvegicus [20], “Toxic”; in the data set with Rattus norvegicus [16] it was 47 days. Further, the MST in the data set with Rattus norvegicus [17] came out at 8.3 days.

The molecule `CCCCCCCCCCCCCCCCC(N)(CO)CO` registered an IC50 in data set [1] of 0.01 µM. Also, the MST in the data set on Rattus norvegicus [2] was 41.8 days; in the data set with Rattus norvegicus [21] it was “Toxic”; in the data set with Rattus norvegicus [8] it was 10.5 days; in the data set on Rattus norvegicus [9], 14.3 days; in the data set on Rattus norvegicus [4] it was 38.5 days.

For the molecule `CCCCCCCCCCCCC/C=C/C[C@@H](O)[C@H](O)C(N)(CO)CO`, the half-maximal inhibitory concentration (IC50) in [1] was found to be 0.056 µM. Besides, the MST in the data set on Rattus norvegicus [2] was 9.8 days; in the data set on Rattus norvegicus [3] it was 14 days; in the data set on Rattus norvegicus [4], 8.2 days; in the data set with Rattus norvegicus [5], 16.6 days; in the data set with Rattus norvegicus [6], “Toxic”.

For the molecule `CCCCCCCCCCCCCCCCCCC(N)(CO)CO`, in data set [1], half-maximal inhibition (IC50) required 0.012 µM. The MST with Rattus norvegicus [2] is 17.6 days; in the data set with Rattus norvegicus [10] it was “Toxic”; in the data set on Rattus norvegicus [9] it was 11.2 days; in the data set on Rattus norvegicus [4], 14.8 days.

As for `C/C=C/C[C@@H](C)[C@@H](O)[C@H]1C(=O)N[C@@H](CC)C(=O)N(C)CC(=O)N(C)[C@@H](CC(C)C)C(=O)N[C@@H](C(C)C)C(=O)N(C)[C@@H](CC(C)C)C(=O)N[C@@H](C)C(=O)N[C@H](C)C(=O)N(C)[C@@H](CC(C)C)C(=O)N(C)[C@@H](CC(C)C)C(=O)N(C)[C@@H](C(C)C)C(=O)N1C` [CYCLOSPORINE], the MST was determined as 8.5 days in the data set on Rattus norvegicus [14]; 20.5 days in the data set with Rattus norvegicus [15]; 10.3 days in the data set with Rattus norvegicus [16]; 7.6 days in the data set with Rattus norvegicus [4]; 19.4 days in the data set with Rattus norvegicus [19]; 13.5 days with Rattus norvegicus [17].

`CCCCCCC(O)CCCCCC/C=C/C[C@@H](O)[C@H](O)[C@@](N)(CO)C(=O)O` (stereo partly specified): inhibition in data set [1] was half-maximal at 0.0063 µM (IC50). For the same molecule, the MST result with Rattus norvegicus [7] is “Toxic”; with Rattus norvegicus [8] it was 7.6 days; with Rattus norvegicus [9] it was 9.6 days.

Take `CCCCCCC(=O)CCCCCC/C=C/C[C@@H](O)[C@H](O)[C@@](N)(CO)C(=O)O` [MYRIOCIN]: in data set [1], the IC50 was 0.003 µM. The MST entry in the data set with Rattus norvegicus [7] is “Toxic”.

With `CCCCCCCCCCCCC/C=C/C[C@H]1OC(=O)[C@](N)(CO)[C@H]1O`, half-maximal inhibition in data set [1] (IC50) was put at 0.01 µM.

Take `CCCCCCCCCCCCCCCC[C@@H](O)[C@H](O)C(N)(CO)CO`: the IC50 in data set [1] turned out to be 0.32 µM. Besides, the MST in the data set with Rattus norvegicus [2] is 9.2 days; with Rattus norvegicus [3] it was 11.8 days; with Rattus norvegicus [4] it was 8.2 days; in the data set on Rattus norvegicus [5], 15 days; in the data set with Rattus norvegicus [6] it was “Toxic”.
